Measured values taken from ChEMBL document CHEMBL3785059, “LC-MS-Guided Isolation of Penicilfuranone A: A New Antifibrotic Furancarboxylic Acid from the Plant Endophytic Fungus Penicillium sp. sh18” (J Nat Prod, 2016).
The source made the active and inactive calls. The calls are words filed in the database; no cut-off is given here.

Columns and labels:
[1] = system: LX2; test: Effect on Smad2/3 expression in human LX2 cells at 1 to 4 uM after 1 hr by Western blot analysis; format: functional, cell-based
Method in brief: (§1)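 Serum-starved cells (24 h, no FBS) preincubated 2 h with compound at 1, 2 or 4 μM, DMSO or 10 μM SB431542. Then exposed to TGF-β1 at 10 ng/mL final for 1 h. Lysates (30 μg) immunoblotted for phospho-Smad2/3 and Smad7; membranes reprobed for total Smad2/3 and β-actin for loading.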

[2] = system: HSC-T6; test: Inhibition of TGF-beta-induced vimentin expression in rat HSC-T6 cells at 1 to 4 uM after 48 hrs by Western blot analysis; format: functional, cell-based
Method in brief: (§2)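 Cells at 70% confluence serum-starved 24 h (passages 18–25). Preincubated 2 h with compound (1, 2 or 4 μM), DMSO vehicle or 10 μM SB431542, then 10 ng/mL human recombinant TGF-β1 added without wash for 48 h. Whole-cell lysates (30 μg protein) run on SDS-PAGE and immunoblotted with β-actin as loading control.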

[3] = system: HSC-T6; test: Inhibition of TGF-beta1-induced decrease of Smad7 expression in rat HSC-T6 cells after 1 hr by Western blot analysis; format: functional, cell-based; method in brief: as §1
[4] = system: HSC-T6; test: Inhibition of TGF-beta-induced type-1 collagen expression in rat HSC-T6 cells after 48 hrs by Western blot analysis; format: functional, cell-based; method in brief: as §2
[5] = system: LX2; test: Inhibition of TGF-beta-induced CTGF expression in human LX2 cells after 48 hrs by Western blot analysis; format: functional, cell-based
[6] = Cytotoxicity against rat HSC-T6 cells at up to 4 uM after 48 hrs by MTT assay; format: cell-based; details: hsc-t6, 48 h
Method in brief: (§3)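 MTT (5 mg/mL stock) added for 4 h at 37 °C. Formazan dissolved in DMSO, OD read at 570 nm. Viability given as % of control; mean ± SEM of three independent experiments.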

[7] = target: T1, Mothers against decapentaplegic homolog 2/homolog 3 (Homo sapiens) (UniProt P84022+Q15796); test: Inhibition of TGF-beta1-induced Smad2/3 phosphorylation in human LX-2 cells after 1 hr by Western blot analysis; format: cell-based; method in brief: as §1
T1 sequence (P84022 whole entry, looked up): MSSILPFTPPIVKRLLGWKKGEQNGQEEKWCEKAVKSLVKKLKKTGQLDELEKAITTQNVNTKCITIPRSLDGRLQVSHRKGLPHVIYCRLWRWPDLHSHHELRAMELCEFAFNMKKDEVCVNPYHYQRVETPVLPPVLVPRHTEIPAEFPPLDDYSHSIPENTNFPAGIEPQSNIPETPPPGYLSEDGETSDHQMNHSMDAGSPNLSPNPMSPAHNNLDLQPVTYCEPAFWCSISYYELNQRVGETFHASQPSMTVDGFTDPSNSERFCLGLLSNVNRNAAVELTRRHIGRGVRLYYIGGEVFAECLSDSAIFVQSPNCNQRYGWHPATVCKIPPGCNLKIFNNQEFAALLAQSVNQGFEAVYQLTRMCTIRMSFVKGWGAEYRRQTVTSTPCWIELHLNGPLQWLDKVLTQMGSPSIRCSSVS
T1 sequence (Q15796 whole entry, looked up): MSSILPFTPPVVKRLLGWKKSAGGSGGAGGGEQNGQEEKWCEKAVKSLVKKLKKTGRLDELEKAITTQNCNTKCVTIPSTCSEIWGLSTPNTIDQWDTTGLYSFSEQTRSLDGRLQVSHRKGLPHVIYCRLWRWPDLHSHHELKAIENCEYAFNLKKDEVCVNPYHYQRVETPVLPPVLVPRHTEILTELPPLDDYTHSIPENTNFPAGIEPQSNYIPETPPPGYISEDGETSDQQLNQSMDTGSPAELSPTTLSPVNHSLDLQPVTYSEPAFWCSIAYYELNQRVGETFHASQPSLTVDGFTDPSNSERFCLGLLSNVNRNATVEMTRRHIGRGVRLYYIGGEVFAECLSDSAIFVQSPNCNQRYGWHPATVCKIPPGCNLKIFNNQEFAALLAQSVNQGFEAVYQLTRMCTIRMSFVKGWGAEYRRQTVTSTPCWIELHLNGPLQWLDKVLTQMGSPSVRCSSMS

[8] = Cytotoxicity against human L02 cells at up to 4 uM after 48 hrs by MTT assay; format: cell-based; details: l02, 48 h; method in brief: as §3
[9] = system: LX2; test: Inhibition of TGF-beta-induced type-1 collagen expression in human LX2 cells after 48 hrs by Western blot analysis; format: functional, cell-based; method in brief: as §2
[10] = system: HSC-T6; test: Inhibition of TGF-beta-induced alpha-SMA expression in rat HSC-T6 cells at 1 to 4 uM after 48 hrs by Western blot analysis; format: functional, cell-based; method in brief: as §2
[11] = system: HSC-T6; test: Inhibition of TGF-beta-induced CTGF expression in rat HSC-T6 cells after 48 hrs by Western blot analysis; format: functional, cell-based
[12] = system: LX2; test: Inhibition of TGF-beta-induced alpha-SMA expression in human LX2 cells at 1 to 4 uM after 48 hrs by Western blot analysis; format: functional, cell-based; method in brief: as §2
[13] = system: LX2; test: Inhibition of TGF-beta1-induced decrease of Smad7 expression in human LX2 cells after 1 hr by Western blot analysis; format: functional, cell-based; method in brief: as §1
[14] = target: T2, Mothers against decapentaplegic homolog 2/homolog 3 (Rattus norvegicus) (UniProt O70436+P84025); test: Inhibition of TGF-beta1-induced Smad2/3 phosphorylation in rat HSC-T6 cells after 1 hr by Western blot analysis; format: cell-based; method in brief: as §1
T2 sequence (O70436 whole entry, looked up): as the sequence (Q15796 whole entry, looked up) above, with P90A, I93V, N154S counted along it
T2 sequence (P84025 whole entry, looked up): as the sequence (P84022 whole entry, looked up) above

[15] = system: LX2; test: Inhibition of TGF-beta-induced vimentin expression in human LX2 cells at 1 to 4 uM after 48 hrs by Western blot analysis; format: functional, cell-based; method in brief: as §2
[16] = system: HSC-T6; test: Effect on Smad2/3 expression in rat HSC-T6 cells at 1 to 4 uM after 1 hr by Western blot analysis; format: functional, cell-based; method in brief: as §1
[17] = Cytotoxicity against human LX2 cells at up to 4 uM after 48 hrs by MTT assay; format: cell-based; details: lx2, 48 h; method in brief: as §3
[18] = target: T1, Mothers against decapentaplegic homolog 2/homolog 3 (Homo sapiens); test: Inhibition of TGF-beta1-induced Smad2/3 phosphorylation in human LX2 cells at 10 uM after 1 hr by Western blot analysis; format: cell-based
Method in brief: (§4)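 HSC-T6 (rat; RPMI 1640) or LX-2 (human; DMEM) cells with 10% FBS, passages 18-25, were grown to 70% confluence and serum-starved 24 h. They were preincubated 2 h with test agent or DMSO, then exposed to TGF-β1 at a final 10 ng/mL for 1 h. Blots of 30 μg lysate were probed for phospho-Smad2/3 and Smad7, then reprobed for total Smad2/3 and β-actin.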

[19] = system: LX2; test: Effect on Smad2/3 expression in human LX2 cells at 10 uM after 1 hr by Western blot analysis; format: functional, cell-based; method in brief: as §4
[20] = system: HSC-T6; test: Inhibition of TGF-beta1-induced decrease of Smad7 expression in rat HSC-T6 cells at 10 uM after 1 hr by Western blot analysis; format: functional, cell-based; method in brief: as §4
[21] = system: LX2; test: Inhibition of TGF-beta-induced vimentin expression in human LX2 cells at 10 uM after 48 hrs by Western blot analysis; format: functional, cell-based
Method in brief: (§5)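 Rat HSC-T6 (RPMI 1640) or human LX-2 (DMEM) cells, passages 18-25, at 70% confluence were serum-deprived for 24 h. After 2 h pretreatment with agent or DMSO vehicle, TGF-β1 was added without washing at a final 10 ng/mL for 48 h. Whole-cell lysates (30 μg) were blotted for vimentin, with β-actin as the loading control.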

[22] = system: HSC-T6; test: Inhibition of TGF-beta-induced vimentin expression in rat HSC-T6 cells at 10 uM after 48 hrs by Western blot analysis; format: functional, cell-based; method in brief: as §5
[23] = system: HSC-T6; test: Effect on Smad2/3 expression in rat HSC-T6 cells at 10 uM after 1 hr by Western blot analysis; format: functional, cell-based; method in brief: as §4
[24] = system: LX2; test: Inhibition of TGF-beta1-induced decrease of Smad7 expression in human LX2 cells at 10 uM after 1 hr by Western blot analysis; format: functional, cell-based; method in brief: as §4
[25] = target: T2, Mothers against decapentaplegic homolog 2/homolog 3 (Rattus norvegicus); test: Inhibition of TGF-beta1-induced Smad2/3 phosphorylation in rat HSC-T6 cells at 10 uM after 1 hr by Western blot analysis; format: cell-based; method in brief: as §4

For `CC/C=C/C=C/[C@@]1(C)OC([C@H]2[C@@H](C)C(=O)c3cc(OC)c(O)c(O)c3[C@@]2(C)O)=C(C(=O)OC)C1=O`, the Activity [1] was “inactive”, the inhibition [2] was “Active” and the inhibition [3] was “Dose-dependent effect”. The inhibition [4] was “Dose-dependent effect”, the inhibition [5] was “Dose-dependent effect” and the Activity [6] was “Non-toxic”. For the same molecule, the inhibition [7] was “Dose-dependent effect”, the Activity [8] was “Non-toxic” and the inhibition [9] was “Dose-dependent effect”. The inhibition [10] was “Active”, the inhibition [11] was “Dose-dependent effect” and the inhibition [12] was “Active”. For the same molecule, the inhibition [13] was “Dose-dependent effect”, the inhibition [14] was “Dose-dependent effect” and the inhibition [15] was “Active”. For the same molecule, the Activity [16] was “inactive” and the Activity [17] was “Non-toxic”.
With `NC(=O)c1ccc(-c2nc(-c3ccccn3)c(-c3ccc4c(c3)OCO4)[nH]2)cc1` the inhibition [18] was “Dose-dependent effect”, the Activity [19] was “inactive” and the inhibition [20] was “Dose-dependent effect”. For the same molecule, the inhibition [21] was “Active”, the inhibition [22] was “Active” and the Activity [23] was “inactive”. For the same molecule, the inhibition [24] was “Dose-dependent effect” and the inhibition [25] was “Dose-dependent effect”.
